# Rows were chosen to be rich in hits. Some 1.7% of all compounds tested hit in one or more screens of this group.
# NTR1 ag – agonists of human NTR1, primary screen, imaging, U2OS cells, beta-arrestin-GFP, high content | Neurotensin receptor type 1 (Homo sapiens), P30989 | NTR1-U2OS beta-arrestin-GFP spot imaging, agonist mode | activation, % at 20 µM | 0.17% of 330,000 active;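 active = activation at or above 40% of the spot to cytoplasm intensity ratio, with at least 20 cells analyzed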
# V-ATPase pHluor – regulators of yeast V-ATPase proton pumping, primary screen, pHLuorin cytosolic pH fluorescence. 0.37% of 350,000 active. response, % at 10 µM. S. cerevisiae; in the data active = response mostly above about 7.3%, no sharp cut-off; inactive = mostly below about 5.4%; also: actives read high
# SR-BI uptake up – activators of SR-BI mediated DiI-HDL uptake, primary screen, ldlA[mSR-BI] CHO cells, DiI fluorescence. 3 h; 100 = double the neutral-control signal. activation, % at 12.5 µM. 0.096% of 320,000 active. AID 504775, 2011;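 active = mean replicate activation of at least 60% and every replicate at or above 60%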
#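 Test system: SR-BI-overexpressing, LDLR-lacking CHO cells; Medium: Ham's F12 with 0.5% BSA, HEPES 25 mM, pH 7.4; Schedule: 3 h, 37 °C; Technique: bottom-read fluorescence, 550/595 nm.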
# CaV13 FRET inh – Primary screen for inhibitors of IQ motif and Ca2+-dependent inactivation inhibitor domain binding in CACNA1D, Förster resonance energy transfer in living cells, …; HEK cells, CFP/YFP FRET ICDI-IQ, plate reader, 10 min; percent FRET-ratio fall versus neutral wells; inhibition, % at 12.3 µM; 0.098% of 340,000 active; AID 743397;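 active = mean replicate inhibition of at least 30% and at least 1% of replicates passing that level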
# Vif imaging – HIV Vif self-association inhibitors, primary screen, imaging, HEK293T, single point; HEK293T cells, Vif self-association by quenched fluorescence, 24 h; inhibition, % at 7.49 µM; 0.35% of 340,000 active; AID 602346, 2012; in the data active = inhibition above about 50%, passing the limit was not always enough
# SR-BI DiI inh – inhibitors of SR-BI mediated HDL lipid uptake, primary screen, ldlA[mSR-BI] cells, fluorescence, single point | AID 488896, 2010 | inhibition, % at 12.5 µM | ldlA[mSR-BI] CHO cells, DiI-HDL uptake fluorescence, 3 h | 0.96% of 320,000 active;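 active = mean replicate inhibition of at least 70% and a set share of replicates each scoring 70 or more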
# Target sequence (Q61009 whole entry, looked up): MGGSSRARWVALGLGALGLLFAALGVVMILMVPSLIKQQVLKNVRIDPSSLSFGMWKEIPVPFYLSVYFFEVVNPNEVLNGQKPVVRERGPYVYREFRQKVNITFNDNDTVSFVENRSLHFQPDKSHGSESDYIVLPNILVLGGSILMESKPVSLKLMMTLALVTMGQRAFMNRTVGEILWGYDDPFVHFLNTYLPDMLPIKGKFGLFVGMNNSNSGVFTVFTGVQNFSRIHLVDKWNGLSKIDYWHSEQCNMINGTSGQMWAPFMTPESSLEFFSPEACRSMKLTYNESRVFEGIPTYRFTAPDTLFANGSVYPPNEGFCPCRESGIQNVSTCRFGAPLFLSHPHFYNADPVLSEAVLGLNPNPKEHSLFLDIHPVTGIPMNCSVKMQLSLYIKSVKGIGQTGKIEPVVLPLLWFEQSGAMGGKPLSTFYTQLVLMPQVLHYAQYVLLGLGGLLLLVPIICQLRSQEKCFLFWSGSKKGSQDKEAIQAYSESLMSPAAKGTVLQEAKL
# A number is an active result; i = inactive; ? = inconclusive; nt = not tested or not shown; + = active, no number.
SMILES,NTR1 ag,V-ATPase pHluor,SR-BI uptake up,CaV13 FRET inh,Vif imaging,SR-BI DiI inh
COc1ccc(/C=N/Nc2cc(C)nc(-n3nc(C)cc3C)n2)c(OC)c1,i,i,i,i,i,79
CC(CN1CCCC1)OC(=O)c1ccc(Br)cc1 (stereo not given),i,i,i,i,i,i
O=C(Nc1ccccc1N1CCN(C(=O)c2ccc(Cl)cc2)CC1)c1cccc(F)c1,i,i,i,i,i,74
COc1cc(/C=C/C(=O)c2cccc([N+](=O)[O-])c2)cc(OC)c1OC,i,i,i,i,i,i
O=C(NC(C(=O)c1ccccc1)n1c(=O)cc[nH]c1=S)c1ccccc1 (stereo not given),i,i,i,nt,i,i
Cc1cc(NC(=O)c2cnn3c(C(F)(F)F)cc(-c4ccc(Br)cc4)nc23)no1,i,i,i,i,i,77
CCn1c(CCc2ccccc2)nnc1SCC(N)=O,i,i,i,i,i,i
COc1ccc(NC(=O)c2ccccc2-c2ccccc2)cc1,i,i,i,i,i,i
Cc1ccc(C(O)c2ncc(-c3ccccc3F)[nH]2)c(C)c1 (stereo not given),nt,nt,nt,i,i,nt
CC(C)OC(=O)Nc1ccc2c(c1)N(C(=O)CCN1CCN(CCO)CC1)c1ccccc1CC2,i,i,i,i,i,i
CCc1sc(C(=O)Nc2ccc(N3CCOCC3)cc2)cc1C,i,i,i,i,i,75
COC(=O)C(Nc1nccs1)(OC)C(F)(F)F (stereo not given),i,17.4,i,i,i,i
COc1ccc(C(=O)c2sc3nc(C)cc(-c4cccs4)c3c2N)cc1,nt,i,i,i,i,i
CCC1=CC(c2ccccc2)n2ncnc2N1 (stereo not given),i,14.1,i,i,i,i
COc1cc(/C=N/NC(=O)c2ccncc2)ccc1OC(=O)c1cc(OC)c(OC)c(OC)c1,i,i,i,i,i,77.0
CC(OC(=O)c1ccc(Cl)nc1)C(=O)NC1CCCC1 (stereo not given),i,i,412,i,?,i
O=C(N/N=C/c1ccc(O)cc1O)c1ccc(CN2C(=O)c3cccc4cccc2c34)cc1,i,i,i,i,i,124
Cc1cc(C)cc(OCC(=O)Nc2ccc(N3CCCC3)cc2)c1,i,i,i,nt,i,74.6
CCC(=O)N1CCc2cc(S(=O)(=O)CCC(=O)Nc3cccc(C)n3)ccc21,i,i,i,i,i,i
O=C(O)CCC(NC(=O)OCc1ccccc1)C(=O)O (stereo not given),i,i,i,i,i,i
COc1ccccc1-c1nnc(NC(C)=O)s1,i,i,i,i,i,i
COc1cc2sc3ccc(-c4ccc5[nH]ccc5c4)cc3c(=O)c2cc1OC,i,i,i,i,i,75
C[N+](C)(C)CCN1C(=O)CSC1=O,i,i,nt,i,55,nt
COc1ccc(C(=O)c2sc3nc(C)cc(-c4cccs4)c3c2N)cc1OC,nt,i,i,i,176,i
CN(C)C1CN(Cc2cn(Cc3cccc(C(F)(F)F)c3)nn2)S(=O)(=O)C1 (stereo not given),nt,nt,nt,i,nt,nt
SMILES,NTR1 ag,V-ATPase pHluor,SR-BI uptake up,CaV13 FRET inh,Vif imaging,SR-BI DiI inh
Nc1c(C(=O)Nc2ccccc2)sc2nc(-c3cccnc3)ccc12,i,nt,nt,i,nt,nt
CC(C)CCCN1C(N(C)C)=NC[C@@H]1Cc1ccccc1,i,i,i,i,i,i
O=C(Nc1ccccc1N1CCCC1)c1ccccc1F,i,i,i,i,i,i
COc1ccccc1-c1nnc(NC(=O)C(C)C)s1,i,8.0,nt,i,i,nt
CCN(CC(=O)NCc1ccc(F)cc1)C(=O)/C=C/c1ccc(S(=O)(=O)N(CC)CC)cc1,i,i,i,i,i,76
COCCNC(=O)C(c1ccncc1)N(Cc1ccccc1)C(=O)Cn1nnc2ccccc21 (stereo not given),i,i,i,i,i,i
CCOc1ccccc1/C=C/c1onc(C)c1S(=O)(=O)N1CCC(C(=O)NC(C)C)CC1,i,i,i,i,i,i
O=C(CCCCC(=O)Nc1ccccc1Cl)Nc1ccccc1Cl,i,i,nt,i,i,nt
COc1cccc(C(=O)Nc2ccc(C(F)(F)F)n(C)c2=O)c1,i,i,i,i,i,i

# Screening results: PubChem, several laboratories
